Our source for the Activity and IC50 values is ChEMBL document CHEMBL1268974, “Synthesis and antitumour activity of glycyrrhetinic acid derivatives” (Bioorg Med Chem, 2010).

pIC50: −log10 of the molar value. Active and inactive are the calls of the source. The rule behind the calls is not given here.

Assay [1] concerns A549. Put plainly: Induction of apoptosis in human A549 cells at IC90 concentration after 24 to 48 hrs using acridine orange/ethidium bromide dye by fluorescence microscopic analysis. The format is functional, cell-based. The gist of the method:
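About 500,000 cells were seeded in flasks and grown for 24 h, then the medium was replaced with compound-containing medium. After 24–48 h, floating cells in the supernatant were pelleted, washed and resuspended in PBS, mixed with acridine orange/ethidium bromide and examined by fluorescence microscopy. Green nuclear fluorescence was scored as apoptotic and red nuclei as necrotic.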

For assay [2], the system named is A-431. Nature of the assay: Cytotoxicity against human A431 cells after 96 hrs by SRB assay. The format is functional, cell-based. Particulars: A-431, 96 h. (In general: The SRB assay estimates cell density from bound dye.)
For assay [3], the system named is A2780. Put plainly: Cytotoxicity against human A2780 cells after 96 hrs by SRB assay. In kind it is functional, cell-based. The settings on record: Homo sapiens, A2780, 96 h.
In assay [4] the test system is HT-29. Put plainly: Cytotoxicity against human HT-29 cells after 96 hrs by SRB assay. The format is functional, cell-based. The settings on record: HT-29, 96 h.
A short description of assay [5]: Cytotoxicity against human A253 cells after 96 hrs by SRB assay. The format is functional, cell-based. Particulars: Homo sapiens, A253, 96 h.
Assay [6] concerns 8505C. Put plainly: Cytotoxicity against human 8505C cells after 96 hrs by SRB assay. The format is functional, cell-based. The settings on record: Homo sapiens, 8505C, 96 h.
Assay [7] is described as follows: Cytotoxicity against mouse NIH/3T3 cells after 96 hrs by SRB assay. The format is cell-based. The settings on record: NIH3T3, 96 h.
Assay [8] relates to A549. Put plainly: Cytotoxicity against human A549 cells after 96 hrs by SRB assay. Particulars: Homo sapiens, A549, 96 h. The format is functional, cell-based.
For assay [9], the system named is SW480. Put plainly: Cytotoxicity against human SW480 cells after 96 hrs by SRB assay. The format is functional, cell-based. The settings on record: SW480, 96 h.
The test system of assay [10] is FaDu. Nature of the assay: Cytotoxicity against human FADU cells after 96 hrs by SRB assay. The format is functional, cell-based.
Assay [11] is described as follows: Cytotoxicity against human 518A2 cells after 96 hrs by SRB assay. In kind it is functional, cell-based. The settings on record: 518A2, 96 h.
Assay [12] concerns MCF7. Put plainly: Cytotoxicity against human MCF7 cells after 96 hrs by SRB assay. In kind it is functional, cell-based. The settings on record: Homo sapiens, MCF7, 96 h.
Assay [13] concerns DLD-1. Put plainly: Cytotoxicity against human DLD1 cells after 96 hrs by SRB assay. Particulars: Homo sapiens, DLD-1, 96 h. In kind it is functional, cell-based.
Assay [14] has as its system HCT-8. Nature of the assay: Cytotoxicity against human HCT8 cells after 96 hrs by SRB assay. The format is functional, cell-based. Particulars: HCT-8, 96 h.
Assay [15] has as its system SW-1736. Nature of the assay: Cytotoxicity against human SW1736 cells after 96 hrs by SRB assay. Particulars: Homo sapiens, SW-1736, 96 h. In kind it is functional, cell-based.
Assay [16] has as its system HCT-116. Put plainly: Cytotoxicity against human HCT116 cells after 96 hrs by SRB assay. In kind it is functional, cell-based. The settings on record: HCT-116, 96 h.
Assay [17] is described as follows: Cytotoxicity against human Lipo cells after 96 hrs by SRB assay. The format is functional, cell-based. The settings on record: Homo sapiens, Lipo, 96 h.

As for `COC(=O)[C@@]1(C)CC[C@]2(C)CC[C@]3(C)C(=CC(=O)[C@@H]4[C@@]5(C)CC[C@H](OC(=O)[C@H](C)N)C(C)(C)[C@@H]5CC[C@]43C)[C@@H]2C1` [listing 1 of 2 here], in assay [1], the outcome was Active.
The term pIC50 denotes −log10 of the IC50, conventionally taken in molar units. A higher pIC50 goes with a small IC50. For the molecule `CC1(C)[C@@H](O)CC[C@]2(C)[C@H]3C(=O)C=C4[C@@H]5C[C@@](C)(C(=O)O)CC[C@]5(C)CC[C@@]4(C)[C@]3(C)CC[C@@H]12` [ENOXOLONE], the pIC50 is 4.10 in [2]; 4.13 in [3]; 4.10 in [4]; 4.09 in assay [5]; 4.06 in assay [6]; 4.73 in [7]. The pIC50 in [8] is 4.08; in [9] it was 4.06; in assay [10] it was 4.07; in assay [11], 4.08; in assay [12] it was 4.07; in assay [13], 4.09. For the same molecule, the pIC50 in [14] was 4.10; in [15] it was 4.11; in assay [16], 4.10; in assay [17], 4.09. Besides, the outcome in assay [1] was Active.
`CCOC(=O)[C@@]1(C)CC[C@]2(C)CC[C@]3(C)C(=CC(=O)[C@@H]4[C@@]5(C)CC[C@H](OC(=O)[C@@H](C)N)C(C)(C)[C@@H]5CC[C@]43C)[C@@H]2C1`: the pIC50 was 5.56 in [2]; 5.49 in assay [3]; 5.36 in [4]; 5.59 in [5]; 5.35 in assay [6]; 5.36 in [8]. Also, the negative-log IC50 (pIC50) in [9] was 5.48; in assay [10], 5.41; in assay [11], 5.56; in [12], 5.45; in assay [13], 5.35; in [14], 5.62. Further, the pIC50 in [15] is 5.39; in assay [16] it was 5.37; in assay [17], 5.38.
As to `COC(=O)[C@@]1(C)CC[C@]2(C)CC[C@]3(C)C(=CC(=O)[C@@H]4[C@@]5(C)CC[C@H](O)C(C)(C)[C@@H]5CC[C@]43C)[C@@H]2C1`, the pIC50 in assay [2] is 4.60; in [3], 4.59; in [4] it was 4.56; in [5] it was 4.71; in assay [6] it was 4.58; in assay [7] it was 4.64. Also, the pIC50 is 4.63 in assay [8]; 4.79 in [9]; 4.63 in [10]; 4.56 in [11]; 4.65 in [12]; 4.58 in assay [13]. Besides, the pIC50 in assay [14] was 4.61; in assay [15], 4.46; in [16], 4.66; in assay [17], 4.69.
Turning to `COC(=O)[C@@]1(C)CC[C@]2(C)CC[C@]3(C)C(=CC(=O)[C@@H]4[C@@]5(C)CC[C@H](OC(=O)CN)C(C)(C)[C@@H]5CC[C@]43C)[C@@H]2C1`, the result in [1] was Active.
Take `COC(=O)[C@@]1(C)CC[C@]2(C)CC[C@]3(C)C(=CC(=O)[C@@H]4[C@@]5(C)CC[C@H](OC(=O)[C@@H](C)N)C(C)(C)[C@@H]5CC[C@]43C)[C@@H]2C1`: the pIC50 was 5.63 in assay [2]; 5.65 in [3]; 5.55 in assay [4]; 5.65 in assay [5]; 5.53 in [6]; 5.65 in [8]. Also, the pIC50 is 5.45 in assay [9]; 5.65 in assay [10]; 5.65 in [11]; 5.65 in assay [12]; 5.47 in assay [13]; 5.65 in [14]. For the same molecule, the figures for the pIC50 in assay [15], in [16] and in assay [17] were 5.65, 5.65 and 5.45, respectively.
Regarding `CC(C)OC(=O)[C@@]1(C)CC[C@]2(C)CC[C@]3(C)C(=CC(=O)[C@@H]4[C@@]5(C)CC[C@H](OC(=O)[C@@H](C)N)C(C)(C)[C@@H]5CC[C@]43C)[C@@H]2C1`, the pIC50 in assay [2] was 5.51; in [3], 5.77; in assay [4] it was 5.46; in assay [5], 5.46; in assay [6], 5.45; in assay [8] it was 5.50. The negative-log IC50 (pIC50) in [9] is 5.46; in assay [10], 5.26; in [11], 5.26; in [12], 5.45; in [13], 5.25; in assay [14], 5.48. Further, the pIC50 in assay [15] is 5.46; in [16], 5.32; in assay [17] it was 5.33. Moreover, the outcome in [1] was Active.
Take `CCOC(=O)[C@@]1(C)CC[C@]2(C)CC[C@]3(C)C(=CC(=O)[C@@H]4[C@@]5(C)CC[C@H](O)C(C)(C)[C@@H]5CC[C@]43C)[C@@H]2C1`: the pIC50 in [2] is 4.63; in assay [3] it was 4.57; in assay [4], 4.65; in [5], 4.60; in [6] it was 4.61; in assay [7], 4.63. Also, the pIC50 is 4.64 in assay [8]; 4.72 in assay [9]; 4.62 in assay [10]; 4.60 in assay [11]; 4.73 in assay [12]; 4.55 in assay [13]. In addition, the pIC50 is 4.36 in assay [14], 4.87 in [15], 4.67 in [16] and 4.56 in assay [17].
`CC(C)OC(=O)[C@@]1(C)CC[C@]2(C)CC[C@]3(C)C(=CC(=O)[C@@H]4[C@@]5(C)CC[C@H](OC(=O)[C@H](C)N)C(C)(C)[C@@H]5CC[C@]43C)[C@@H]2C1`: the pIC50 in [2] is 5.46; in assay [3] it was 5.68; in assay [4], 5.34; in [5], 5.45; in assay [6], 5.46; in assay [8], 5.46. In addition, the pIC50 in assay [9] is 5.46; in assay [10], 5.27; in [11], 5.29; in assay [12], 5.45; in assay [13], 5.26; in assay [14] it was 5.29. Also, the values for the pIC50 in assay [15], in assay [16] and in assay [17] were 5.45, 5.30 and 5.45, respectively.
`CC1(C)[C@@H](O)CC[C@]2(C)[C@H]3C(=O)C=C4[C@@H]5C[C@@](C)(C(=O)OCc6ccccc6)CC[C@]5(C)CC[C@@]4(C)[C@]3(C)CC[C@@H]12`: the pIC50 in [2] was 4.63; in assay [3] it was 4.69; in assay [4], 4.94; in assay [5], 4.97; in assay [6], 5.09; in [7], 4.68. The pIC50 in assay [8] was 5.21; in assay [9], 5.21; in assay [10], 5.26; in assay [11] it was 4.74; in assay [12] it was 4.87; in assay [13], 4.64. The pIC50 in assay [14] was 4.60; in assay [15], 5.56; in [16], 4.69; in assay [17] it was 4.94.
`COC(=O)[C@@]1(C)CC[C@]2(C)CC[C@]3(C)C(=CC(=O)[C@@H]4[C@@]5(C)CC[C@H](OC(=O)[C@H](C)N)C(C)(C)[C@@H]5CC[C@]43C)[C@@H]2C1` [listing 2 of 2 here]: the negative-log IC50 (pIC50) is 5.46 in assay [2]; 5.53 in [3]; 5.54 in assay [4]; 5.44 in assay [5]; 5.37 in assay [6]; 5.56 in [8]. For the same molecule, the pIC50 in assay [9] is 5.45; in assay [10], 5.34; in [11], 5.45; in [12], 5.45; in assay [13], 5.35; in assay [14], 5.55. Also, the negative logarithm of the IC50 (pIC50) was 5.49 in assay [15], 5.56 in assay [16] and 5.37 in assay [17].
On to `CCOC(=O)[C@@]1(C)CC[C@]2(C)CC[C@]3(C)C(=CC(=O)[C@@H]4[C@@]5(C)CC[C@H](OC(=O)[C@H](C)N)C(C)(C)[C@@H]5CC[C@]43C)[C@@H]2C1`, for which the pIC50 is 5.64 in [2]; 5.59 in [3]; 5.60 in assay [4]; 5.63 in assay [5]; 5.41 in [6]; 5.46 in assay [8]. In addition, the pIC50 is 5.55 in assay [9]; 5.37 in [10]; 5.57 in assay [11]; 5.45 in assay [12]; 5.43 in assay [13]; 5.66 in assay [14]. Also, the pIC50 in [15] is 5.53; in [16], 5.55; in [17], 5.56.
Consider `CC(C)OC(=O)[C@@]1(C)CC[C@]2(C)CC[C@]3(C)C(=CC(=O)[C@@H]4[C@@]5(C)CC[C@H](O)C(C)(C)[C@@H]5CC[C@]43C)[C@@H]2C1`, for which the pIC50 is 4.49 in assay [2]; 4.60 in [3]; 4.80 in assay [4]; 4.80 in assay [5]; 4.85 in assay [6]; 4.49 in [7]. For the same molecule, the pIC50 in [8] was 4.84; in assay [9] it was 4.81; in [10], 4.84; in assay [11] it was 4.74; in [12], 4.79; in [13], 4.56. Further, the negative-log IC50 (pIC50) in [14] was 4.62; in [15], 4.89; in assay [16] it was 4.58; in [17] it was 4.80.
